Source: ChEMBL document CHEMBL5724801, “EUbOPEN Chemogenomics Library - Multiplex” (2024)
Several values for one entry are separate records, joined by “and”; a condition that tells them apart may be missing. Identical values can stand only once.

System: U2OS
Test: Multiplex assay against U2OS
Format: toxicity, cell-based
Conditions: human
How it was run: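 Cells were classed with CellPathfinder machine-learning gating, first as Hoechst high-intensity objects or normal cells, then (normal cells) as healthy, pyknosed or fragmented nuclei, and finally (pyknosed cells) as mitotic or apoptotic. Staining of live cells at seeding used Hoechst33342, BioTracker Green Microtubule Cytoskeleton Dye, MitoTracker Red and Annexin V Alexa Fluor 680, with imaging on a CQ1 microscope at 37°C and 5% CO2 after compound addition. Tubulin, mitochondrial-mass and membrane-permeability phenotypes are per cents of healthy-nucleus cells.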

[1] = 12 h, 1 µM, compound concentration 1 uM
[2] = 12 h, 10 µM, compound concentration 10 uM
[3] = 24 h, 1 µM, compound concentration 1 uM
[4] = 24 h, 10 µM, compound concentration 10 uM
[5] = 48 h, 1 µM, compound concentration 1 uM
[6] = 48 h, 10 µM, compound concentration 10 uM

With `C=CC(=O)Nc1cc(Nc2nccc(-n3cc(CN(C)C)c(-c4ccccc4)n3)n2)c(OC)cc1N1CCOCC1` [LAZERTINIB] the “Population Apoptotic (%)” value [1] was 37.5% and 46.67%, the “Population Fragmented Nuclei (%)” value [1] was 2.41% and 2.92% and the “Population Healthy Nuclei (%)” value [1] was 85.54% and 75.18%. For the same molecule, the “Population Hoechst High Intensity Objects (%)” value [1] was 0%, the “Population Membrane Permeable-Phenotype (%)” value [1] was 40.14% and 54.37% and the “Population Mitotic Cells (%)” value [1] was 62.5% and 53.33%. The “Population Normal (%)” value [1] was 100%, the “Population Pyknosed Nuclei (%)” value [1] was 12.05% and 21.9% and the “Population Tubulin-Different-Phenotype (%)” value [1] was 55.63% and 64.08%. The “Total Cell Count” value [1] was 332 and 137, the “Population Apoptotic (%)” value [2] was 49.07% and 38.89% and the “Population Fragmented Nuclei (%)” value [2] was 3.84% and 4.81%. The “Population Healthy Nuclei (%)” value [2] was 68.54% and 60.58%, the “Population Hoechst High Intensity Objects (%)” value [2] was 0% and the “Population Membrane Permeable-Phenotype (%)” value [2] was 48.88% and 50.79%. The “Population Mitotic Cells (%)” value [2] was 50.93% and 61.11%, the “Population Normal (%)” value [2] was 100% and the “Population Pyknosed Nuclei (%)” value [2] was 27.62% and 34.62%. The “Population Tubulin-Different-Phenotype (%)” value [2] was 97.39% and 85.71%, the “Population Apoptotic (%)” value [3] was 29.69% and 52.94% and the “Population Fragmented Nuclei (%)” value [3] was 2.35% and 3.45%. The “Population Healthy Nuclei (%)” value [3] was 80.94% and 73.1%, the “Population Hoechst High Intensity Objects (%)” value [3] was 0% and the “Population Membrane Permeable-Phenotype (%)” value [3] was 20% and 30.19%. For the same molecule, the “Population Mitotic Cells (%)” value [3] was 70.31% and 47.06%, the “Population Normal (%)” value [3] was 100% and the “Population Pyknosed Nuclei (%)” value [3] was 16.71% and 23.45%. For the same molecule, the “Population Tubulin-Different-Phenotype (%)” value [3] was 32.58% and 42.45%, the “Total Cell Count” value [3] was 383 and 145 and the “Population Apoptotic (%)” value [4] was 55.04% and 53.66%. The “Population Fragmented Nuclei (%)” value [4] was 3.46% and 5.83%, the “Population Healthy Nuclei (%)” value [4] was 64.69% and 54.37% and the “Population Hoechst High Intensity Objects (%)” value [4] was 0.25% and 0%. The “Population Membrane Permeable-Phenotype (%)” value [4] was 39.69% and 35.71%, the “Population Mitotic Cells (%)” value [4] was 44.96% and 46.34% and the “Population Normal (%)” value [4] was 99.75% and 100%. For the same molecule, the “Population Pyknosed Nuclei (%)” value [4] was 31.85% and 39.81%, the “Population Tubulin-Different-Phenotype (%)” value [4] was 93.51% and 87.5% and the “Population Apoptotic (%)” value [5] was 61.96% and 68.33%. For the same molecule, the “Population Fragmented Nuclei (%)” value [5] was 3% and 6.88%, the “Population Healthy Nuclei (%)” value [5] was 79.78% and 55.62% and the “Population Hoechst High Intensity Objects (%)” value [5] was 0%. The “Population Mitotic Cells (%)” value [5] was 38.04% and 31.67%, the “Population Normal (%)” value [5] was 100% and the “Population Pyknosed Nuclei (%)” value [5] was 17.23% and 37.5%. The “Population Tubulin-Different-Phenotype (%)” value [5] was 15.02% and 28.09%, the “Population Apoptotic (%)” value [6] was 64.5% and 69.23% and the “Population Fragmented Nuclei (%)” value [6] was 5.97% and 5.31%. For the same molecule, the “Population Healthy Nuclei (%)” value [6] was 59.26% and 60.18%, the “Population Hoechst High Intensity Objects (%)” value [6] was 0% and the “Population Membrane Permeable-Phenotype (%)” value [6] was 31.6% and 30.88%. The “Population Mitotic Cells (%)” value [6] was 35.5% and 30.77%, the “Population Normal (%)” value [6] was 100% and the “Population Pyknosed Nuclei (%)” value [6] was 34.77% and 34.51%. For the same molecule, the “Population Tubulin-Different-Phenotype (%)” value [6] was 77.43% and 79.41%.
